In ChEMBL document CHEMBL2424616, “Synthesis and antimicrobial activity of novel 5-(1-adamantyl)-2-aminomethyl-4-substituted-1,2,4-triazoline-3-thiones” (2013):
≈ marks a conversion by molar mass, not a printed value.

Experiments:
[1] = tested on: Micrococcus luteus; assay: Antibacterial activity against Micrococcus luteus IFO 3232 assessed as growth inhibition at 100 ug/disc after 24 hrs by agar disc-diffusion method; type: functional
In short: (§1)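 Agar disc-diffusion on Mueller-Hinton agar. Sterile 8 mm filter-paper discs carrying 100 µg of agent were laid on the seeded agar. Plates were incubated at 37 °C, and growth-inhibition zone diameters were read after 24 h for bacteria.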

[2] = tested on: Micrococcus luteus; assay: Antibacterial activity against Micrococcus luteus IFO 3232 after 24 hrs by two fold dilution method; type: functional
[3] = tested on: Bacillus subtilis; assay: Antibacterial activity against Bacillus subtilis IFO 3007 assessed as growth inhibition at 100 ug/disc after 24 hrs by agar disc-diffusion method; type: functional; in short: as §1
[4] = tested on: Pseudomonas aeruginosa; assay: Antibacterial activity against Pseudomonas aeruginosa IFO 3448 assessed as growth inhibition at 100 ug/disc after 24 hrs by agar disc-diffusion method; type: functional; in short: as §1
[5] = tested on: Escherichia coli; conditions: IFO 3301, 100 ug/disc
[6] = tested on: Bacillus subtilis; assay: Antibacterial activity against Bacillus subtilis IFO 3007 after 24 hrs by two fold dilution method; type: functional
[7] = tested on: Staphylococcus aureus; assay: Antibacterial activity against Staphylococcus aureus IFO 3060 after 24 hrs by two fold dilution method; type: functional
[8] = tested on: Pseudomonas aeruginosa; assay: Antibacterial activity against Pseudomonas aeruginosa IFO 3448 after 24 hrs by two fold dilution method; type: functional
[9] = tested on: Staphylococcus aureus; assay: Antibacterial activity against Staphylococcus aureus IFO 3060 assessed as growth inhibition at 100 ug/disc after 24 hrs by agar disc-diffusion method; type: functional; in short: as §1
[10] = tested on: Bacillus subtilis; assay: Antibacterial activity against Bacillus subtilis IFO 3007 assessed as growth inhibition at 200 ug/disc after 24 hrs by agar disc-diffusion method; type: functional; conditions: IFO 3007, 24 h, read-out: DIZ
[11] = tested on: Micrococcus luteus; assay: Antibacterial activity against Micrococcus luteus IFO 3232 assessed as growth inhibition at 200 ug/disc after 24 hrs by agar disc-diffusion method; type: functional; conditions: IFO 3232, 24 h, read-out: DIZ
[12] = tested on: Pseudomonas aeruginosa; assay: Antibacterial activity against Pseudomonas aeruginosa IFO 3448 assessed as growth inhibition at 200 ug/disc after 24 hrs by agar disc-diffusion method; type: functional; conditions: IFO 3448, 24 h, read-out: DIZ
[13] = tested on: Escherichia coli; assay: Antibacterial activity against Escherichia coli IFO 3301 assessed as growth inhibition at 200 ug/disc after 24 hrs by agar disc-diffusion method; type: functional; conditions: IFO 3301, 24 h, read-out: DIZ
[14] = tested on: Candida albicans; assay: Antifungal activity against Candida albicans IFO 0583 assessed as growth inhibition at 200 ug/disc after 48 hrs by agar disc-diffusion method; type: functional; conditions: IFO 0583, 48 h, read-out: DIZ
[15] = tested on: Staphylococcus aureus; assay: Antibacterial activity against Staphylococcus aureus IFO 3060 assessed as growth inhibition at 200 ug/disc after 24 hrs by agar disc-diffusion method; type: functional; conditions: IFO 3060, 24 h, read-out: DIZ
[16] = tested on: Escherichia coli; assay: microbe, parasite or virus in culture; conditions: IFO 3301, 24 h
[17] = tested on: Escherichia coli; assay: microbe, parasite or virus in culture; conditions: IFO 3301, 24 h, read-out: DIZ
[18] = tested on: Candida albicans; assay: Antifungal activity against Candida albicans IFO 0583 after 24 hrs by two fold dilution method; type: functional; conditions: IFO 0583, 24 h
[19] = tested on: Candida albicans; assay: Antifungal activity against Candida albicans IFO 0583 assessed as growth inhibition at 100 ug/disc after 48 hrs by agar disc-diffusion method; type: functional; conditions: IFO 0583, 48 h, read-out: DIZ

Compound	zone of inhibition at 200 µg/disc [10] [mm]	zone of inhibition at 200 µg/disc [11] [mm]	MIC ([2]; IFO 3232, 24 h) [µg/mL]	zone of inhibition at 200 µg/disc [12] [mm]	zone of inhibition at 200 µg/disc [13] [mm]	MIC ([6]; IFO 3007, 24 h) [µg/mL]	zone of inhibition at 200 µg/disc [14] [mm]	MIC ([7]; IFO 3060, 24 h) [µg/mL]	zone of inhibition at 200 µg/disc [15] [mm]	other results
GENTAMICIN	–	–	–	–	–	–	–	–	–	inhibition zone (IZ) [1]: 18 mm; MIC [2]: 2 µg/mL; inhibition zone (IZ) [3]: 25 mm; inhibition zone (IZ) [4]: 19 mm; IZ [5]: 20 mm; MIC [6]: 2 µg/mL; MIC [7]: 2 µg/mL; MIC [8]: 1 µg/mL; inhibition zone (IZ) [9]: 26 mm
CCN1CCN(Cn2nc(C34CC5CC(CC(C5)C3)C4)n(/N=C/c3ccc(O)cc3)c2=S)CC1	29	25	2 (≈ 4.16 µM)	13	17	1 (≈ 2.08 µM)	< 10	1 (≈ 2.08 µM)	30	–
Oc1ccc(/C=N/n2c(C34CC5CC(CC(C5)C3)C4)nn(CN3CCN(c4ccccc4)CC3)c2=S)cc1	22	19	16 (≈ 30.3 µM)	< 10	16	4 (≈ 7.57 µM)	< 10	4 (≈ 7.57 µM)	22	–
COc1ccccc1N1CCN(Cn2nc(C34CC5CC(CC(C5)C3)C4)n(/N=C/c3ccccc3O)c2=S)CC1	33	25	2 (≈ 3.58 µM)	12	18	0.5 (≈ 0.895 µM)	< 10	0.5 (≈ 0.895 µM)	28	MIC [16]: 8 µg/mL (≈ 14.3 µM)
CCN1CCN(Cn2nc(C34CC5CC(CC(C5)C3)C4)n(/N=C/c3ccccc3O)c2=S)CC1	30	24	2 (≈ 4.16 µM)	11	16	0.5 (≈ 1.04 µM)	< 10	1 (≈ 2.08 µM)	26	–
CC1(C)S[C@@H]2[C@H](NC(=O)[C@H](N)c3ccccc3)C(=O)N2[C@H]1C(=O)O [AMPICILLIN]	–	–	2 (≈ 5.72 µM)	–	–	0.5 (≈ 1.43 µM)	–	2 (≈ 5.72 µM)	–	zone of inhibition at 100 µg/disc [17]: 17 mm; zone of inhibition at 100 µg/disc ([1]; IFO 3232, 24 h, read-out: DIZ): 19 mm; zone of inhibition at 100 µg/disc ([3]; IFO 3007, 24 h, read-out: DIZ): 21 mm; zone of inhibition at 100 µg/disc ([4]; IFO 3448, 24 h, read-out: DIZ): 16 mm; MIC ([8]; IFO 3448, 24 h): 2 µg/mL (≈ 5.72 µM); zone of inhibition at 100 µg/disc ([9]; IFO 3060, 24 h, read-out: DIZ): 23 mm
COc1ccccc1N1CCN(Cn2nc(C34CC5CC(CC(C5)C3)C4)n(/N=C/c3ccc(O)cc3)c2=S)CC1	29	18	16 (≈ 28.6 µM)	14	16	1 (≈ 1.79 µM)	< 10	1 (≈ 1.79 µM)	30	–
Cn1c(C23CC4CC(CC(C4)C2)C3)nn(CN2CCN(c3cccc(C(F)(F)F)c3)CC2)c1=S	33	28	4 (≈ 8.14 µM)	21	19	0.5 (≈ 1.02 µM)	< 10	0.5 (≈ 1.02 µM)	30	MIC [16]: 16 µg/mL (≈ 32.5 µM); MIC ([8]; IFO 3448, 24 h): 8 µg/mL (≈ 16.3 µM)
COc1ccccc1N1CCN(Cn2nc(C34CC5CC(CC(C5)C3)C4)n(C)c2=S)CC1	20	19	16 (≈ 35.3 µM)	< 10	11	4 (≈ 8.82 µM)	< 10	4 (≈ 8.82 µM)	22	–
Clc1ccccc1C(c1ccccc1)(c1ccccc1)n1ccnc1 [CLOTRIMAZOLE]	–	–	–	–	–	–	–	–	–	MIC [18]: 2 µg/mL (≈ 5.8 µM); zone of inhibition at 100 µg/disc [19]: 21 mm
FC(F)(F)c1ccc(NCn2nc(C34CC5CC(CC(C5)C3)C4)n(-c3ccc(Cl)cc3)c2=S)cc1	22	18	16 (≈ 30.8 µM)	11	14	8 (≈ 15.4 µM)	< 10	–	16	–
Oc1ccccc1/C=N/n1c(C23CC4CC(CC(C4)C2)C3)nn(CN2CCN(c3ccccc3)CC2)c1=S	25	18	16 (≈ 30.3 µM)	12	14	4 (≈ 7.57 µM)	< 10	8 (≈ 15.1 µM)	22	–
